Test results published in PMC4547362 (Molecular cancer therapeutics, 2015).

Columns and labels:
[1] = test system: patient-derived PCs; test: Ex vivo organ explant culture of patient-derived prostate cancers; design: species or system human; settings: 7 days ex vivo explant organ culture
Method in brief: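 Patient-derived prostate cancers from radical prostatectomies (n=11, Gleason 7) were grown as explant organ cultures for 7 days with test compound or control compound at set concentrations. A pre-culture zero sample was formalin-fixed for baseline nuclear Stat5a/b. Explants were scored by Stat5a/b immunohistochemistry and TUNEL.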

[2] = test system: SUP-B15, 12878 and 3798 cell lines; test: Cell viability; settings: 48 h, MTT
[3] = test system: CWR22Rv1 cells; test: Viability of CWR22Rv1 cells after Stat5a/b shRNA or control shRNA, trypan blue; assay type: cell-based, human; settings: 12.5 μM, 48 h
[4] = test system: caspase-3; test: Caspase-3 activation assay, CWR22Rv1; assay type: cell-based, human; settings: 12.5 μM, CWR22Rv1, 72 h
Method in brief: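 CWR22Rv1 cells were exposed to 12.5 μM test compound or vehicle for set periods. Caspase-3 was captured with anti-caspase-3 mAb, and its cleavage of AFC substrate was read fluorometrically at 505 nm. In the rescue arm, cells were first infected with adenovirus carrying constitutively active Stat5a (MOI 2).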

[5] = target: Stat5b (Homo sapiens, UniProt P51692); test: Stat5b luciferase reporter gene assay; assay type: cell-based; settings: read-out: IC50, transcriptional activity of Stat5b; PC-3 cells, β-casein-luciferase, hPrl 10 nM 16 h
Sequence of Stat5b (P51692 whole entry, species assumed): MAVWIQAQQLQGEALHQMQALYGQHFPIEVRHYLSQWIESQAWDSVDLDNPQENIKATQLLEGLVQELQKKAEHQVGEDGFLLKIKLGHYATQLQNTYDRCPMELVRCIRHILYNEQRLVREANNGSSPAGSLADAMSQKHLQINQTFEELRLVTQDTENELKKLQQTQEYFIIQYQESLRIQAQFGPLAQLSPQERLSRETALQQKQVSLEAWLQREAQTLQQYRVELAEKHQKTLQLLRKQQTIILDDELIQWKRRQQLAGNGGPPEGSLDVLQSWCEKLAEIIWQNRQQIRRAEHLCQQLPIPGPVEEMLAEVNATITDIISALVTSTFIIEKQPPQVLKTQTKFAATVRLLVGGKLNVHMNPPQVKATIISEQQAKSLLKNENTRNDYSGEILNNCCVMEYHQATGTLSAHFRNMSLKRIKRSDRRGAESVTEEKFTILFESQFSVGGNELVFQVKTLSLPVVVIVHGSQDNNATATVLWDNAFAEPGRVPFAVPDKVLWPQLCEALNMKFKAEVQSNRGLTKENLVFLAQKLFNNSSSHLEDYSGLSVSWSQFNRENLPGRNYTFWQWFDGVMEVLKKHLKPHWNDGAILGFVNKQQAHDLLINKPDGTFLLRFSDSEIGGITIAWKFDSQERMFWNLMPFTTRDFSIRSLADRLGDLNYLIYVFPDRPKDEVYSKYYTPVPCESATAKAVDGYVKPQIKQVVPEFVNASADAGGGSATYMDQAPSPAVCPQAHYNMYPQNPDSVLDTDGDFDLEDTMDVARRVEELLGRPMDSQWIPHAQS

[6] = test system: CWR22Rv1 cells; test: Dead cell count by trypan blue exclusion, CWR22Rv1; assay type: cell-based, human; settings: 25 μM, 24 h
[7] = target: Stat5a/b (Homo sapiens, UniProt P42229); test: EMSA of Stat5a/b binding to DNA; assay type: cell-based; settings: 25 μM, COS-7 cells, compared to Ctrl-treated cells
Sequence of Stat5a/b (P42229 whole entry): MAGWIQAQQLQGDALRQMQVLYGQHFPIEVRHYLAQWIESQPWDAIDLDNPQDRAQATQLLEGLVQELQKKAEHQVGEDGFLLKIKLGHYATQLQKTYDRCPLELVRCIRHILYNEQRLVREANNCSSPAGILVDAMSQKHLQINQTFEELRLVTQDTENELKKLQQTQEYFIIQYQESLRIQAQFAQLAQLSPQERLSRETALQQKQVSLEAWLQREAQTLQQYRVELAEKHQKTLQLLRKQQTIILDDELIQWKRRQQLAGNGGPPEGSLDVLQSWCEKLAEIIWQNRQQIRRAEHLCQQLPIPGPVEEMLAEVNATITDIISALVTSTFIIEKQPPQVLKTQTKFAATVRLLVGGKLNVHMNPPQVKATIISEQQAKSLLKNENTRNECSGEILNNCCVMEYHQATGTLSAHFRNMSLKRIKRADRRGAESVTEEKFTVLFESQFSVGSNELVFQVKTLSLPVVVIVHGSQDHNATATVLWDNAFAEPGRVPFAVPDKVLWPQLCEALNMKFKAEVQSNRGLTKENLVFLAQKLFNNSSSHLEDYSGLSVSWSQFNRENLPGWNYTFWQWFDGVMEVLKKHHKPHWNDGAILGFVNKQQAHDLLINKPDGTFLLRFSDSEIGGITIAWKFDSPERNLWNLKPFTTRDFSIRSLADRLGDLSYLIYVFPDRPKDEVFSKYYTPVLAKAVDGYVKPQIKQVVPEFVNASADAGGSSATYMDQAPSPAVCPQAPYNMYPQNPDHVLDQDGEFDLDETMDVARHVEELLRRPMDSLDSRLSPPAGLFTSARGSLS
Method in brief: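 COS-7 cells were transiently co-transfected with Stat5a and prolactin receptor plasmids, then serum-starved 10 h. They were pretreated 2 h with test compound or control compound and stimulated 30 min with 10 nM human prolactin. DNA binding was probed with the beta-casein gene Stat5 response element.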

[8] = target: Bcr-Abl (Homo sapiens, UniProt P00519+P11274); test: Bcr-Abl tyrosine phosphorylation in K562 cells, immunoblot; assay type: cell-based
[9] = test system: primary CML cells; test: Colony formation of primary CML-chronic phase cells from patients; assay type: cell-based, human; settings: three CML-chronic phase patients, methylcellulose
[10] = test system: Stat5a/b target genes in K562 cells; test: RNA expression profiling of K562 cells; assay type: cell-based; settings: 5 μM, 48 h
Method in brief: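 RNA from vehicle- and test compound-treated cells, alongside Stat5a/b-shRNA and scramble-shRNA cells, was profiled in triplicate on Affymetrix Human Gene 1.0 ST arrays. Differential expression versus the matching control used t-tests with false discovery rate correction.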

[11] = test system: LNCaP and CWR22Rv1 cells; test: Cell cycle analysis of PC cells; assay type: cell-based, human; settings: LNCaP and CWR22Rv1, 72 h
Method in brief: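 LNCaP and CWR22Rv1 cells were treated with test compound, vehicle or control compound for up to 72 h. Cells were fixed, stained with propidium iodide plus RNase A, and analysed by flow cytometry in the FL-2 channel.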

In the case of `O=P(O)(O)OC[C@H]1O[C@@H](n2cnc3c(NCc4ccccc4)ncnc32)[C@H](O)[C@@H]1O` [IST5-002, N6-benzyladenosine-5-monophosphate], the “patient-derived PCs that responded by extensive loss of viable epithelium” value [1] is reported as “Eight out of 11”, the “concentration at which loss of viable epithelium started” value ([1]; responders) is reported as 25 µM and the “viability of EBV-immortalized B-cells that express no active Stat5a/b” value ([2]; 12878, 3798 cell lines) is reported as “only marginal or no effect”. For the same molecule, the “viability of SUP-B15 (Bcr-Abl-driven ALL cell line)” value [2] was “decreased viability”, the “viability of CWR22Rv1 cells depleted of Stat5a/b (shStat5a/b)” value [3] was “did not further affect” and the “decrease in the number of viable PC cells expressing control shRNA” value ([3]; CWR22Rv1) was 40%. The “increase in caspase-3 activation” value [4] was 3 fold, the IC50 [5] was 3.5 µM and the “increase in dead cells” value [6] was 5 fold. For the same molecule, the “reduction of binding of Stat5a/b to its DNA target sequence” value [7] was “approximately 50%”, the “Bcr-Abl tyrosine phosphorylation levels” value [8] was “did not affect” and the “number of viable colonies of primary CML cells” value [9] was “dramatic decrease”. The CISH expression change [10] was −2.3 fold, the “Cyclin D2 expression change” value [10] was −2.3 fold and the Myc expression change [10] was −1.7 fold. For the same molecule, the Pim1 expression change [10] was −1.7 fold, the Pim2 expression change [10] was −1.7 fold and the SOCS3 expression change [10] was −1.3 fold. The TRIB2 expression change [10] was −1.4 fold and the “fraction of dead cells (sub-G1) in cell cycle analysis” value [11] was “increased the fraction of dead cells”.
